# HKDC1 act: activators of human hexokinase HKDC1; recombinant HKDC1, G6PDH/diaphorase resazurin fluorescence; active compounds read low; Q2TB90; actives 0.056% (n = 340,000); activity change, negative = activation, % at 20 µM;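 active = activation of 40% or more at 20 µM, a change of -40% or lower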
#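 Signal: coupled resazurin-to-resorufin fluorescence, Ex 525/Em 613 nm. Test system: in-house human HKDC1 enzyme, G6PDH and diaphorase coupling enzymes. Quantity: HKDC1 5 µg/mL. Timing: 90 min reaction at room temperature, dark.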
# * hit, by the source's call. Not all results are given here.
SMILES,HKDC1 act
COC(=O)CCC(=O)OC1(C)C(=O)C2=CN(c3ccccc3)C(c3ccc(OC)cc3)=CC2=C(Br)C1=O (configuration not stated),38
O=C1C=CC2(C=C1)O[C@H](Cc1ccccc1)[C@@H](Cc1ccccc1)O2,38
Cc1cc(SCC(=O)c2cccc([N+](=O)[O-])c2)nc(=O)[nH]1,-54*
O=S(=O)(CCSc1nc2ccccc2s1)c1nc2ccccc2s1,39
CCOC(=O)C(C(=O)OCC)c1cc(Br)c2noc3c2c1C(=O)c1ccccc1-3,54
CCOP(=O)(c1ccc(N(C)C)cc1)C(O)c1ccc(OC)cc1 (configuration not stated),56
O=C(c1c[nH]c(C(=O)C(Cl)(Cl)Cl)c1)c1c(F)cccc1F,38
COC1(NS(=O)(=O)c2ccc(Br)cc2)C(C)=CC(=O)C=C1C,50
CC(C)c1nc2oc3c(NCCO)ncnc3c2c2c1COC(C)(C)C2,46
COc1ccc(-n2c(C)cc(C(=O)CCl)c2C)cc1,35
CC1=NNC(=O)/C1=C\c1cn(-c2ccccc2)nc1-c1ccc(Cl)cc1,37
c1ccc(Nc2cc(Nc3ccccc3)[nH]n2)cc1,-47*
O=C1/C(=C\c2ccc(-c3ccccc3[N+](=O)[O-])o2)C(c2ccccc2)=NN1c1ccccc1,42
Cc1[nH]c2ccccc2c1C1=CC(=O)C=CC1=O,58
CCCC(=O)NC1=C(Cl)C(=O)c2ccccc2C1=O,60
O=S(=O)(NC1c2cccc3cccc(c23)C1N1CCN(CCO)CC1)c1ccccc1 (configuration not stated),-66*
O=C1C=C(N2CCOCC2)c2ccccc2C1=O,77
COC(=O)CCC(=O)OC1(C)C(=O)C2=CN(Cc3ccc4c(c3)OCO4)C(c3ccc(OC)cc3)=CC2=C(Br)C1=O (configuration not stated),40
Fc1ccc(N2C(=S)SC(=Nc3ccccc3)C2=Nc2ccccc2)cc1,-50*
O=C1C(Cl)=C(NC(=O)c2ccccc2)C(=O)C(Cl)=C1NC(=O)c1ccccc1,43
COc1ccc(N2CCN(C(=O)CSc3nnc4c(C)cc5c(C)cc(C)cc5n34)CC2)cc1,43
Cc1ccc(C)c(S(=O)(=O)Nc2cc(SCC(=O)O)c(O)c3ccccc23)c1,63
O=C1C=C(Nc2ccccc2C(=O)O)c2ccccc2C1=O,46
O=C(O)COc1ccc(/C=N/NC(=O)c2ccc(-c3csc(Nc4ccc(Cl)cc4)n3)cc2)cc1,76
CC(=O)N(C1=C(Cl)C(=O)c2ccccc2C1=O)C1CCCCC1,58
SMILES,HKDC1 act
Cc1ccc(C2=NN=C(NC(=O)CSc3nncn3C)SC2)cc1,-144*
CC(C)(C)n1[nH]c2c3c(ccc2c1=O)C(=O)c1ccccc1C3=O,42
CCN(CC)CCNc1cc(C)nc2c1C(=O)C(=O)C=C2N1CCCCC1,45
C=CCOc1ccc(C=NNc2ccc(S(=O)(=O)Nc3ccccc3C(=O)O)cc2[N+](=O)[O-])cc1OC,51
CC(=NNC(=O)c1ccncc1)c1ccc(O)cc1O,-40*
O=C(O)CN1C(=O)/C(=C2\C(=O)N(Cc3ccccc3Cl)c3ccccc32)SC1=S,51
Cc1cccn2c(=O)c3cc(C(N)=S)c(=N)n(CCCN4CCOCC4)c3nc12,-54*
COc1ccc(OC(=O)N2C/C(=C/c3ccccc3)C(=O)/C(=C\c3ccccc3)C2)cc1,36
CC(=O)NC1=C(N(C)C2CCS(=O)(=O)C2)C(=O)c2ccccc2C1=O (configuration not stated),39
Cc1cc(C)n2cc(CSc3nnc(-c4ccccc4)c(-c4ccccc4)n3)nc2n1,38
Cc1ccc(C)c(-n2nnnc2Sc2nnnn2-c2ccccc2)c1,47
CCOC(=O)c1c(C)[nH]c(C2=NNC(=NC3CC3)SC2)c1C,-77*
Nc1ccc(S(=O)(=O)c2cc(O)c3ccccc3c2O)cc1,55
N#CC(C#N)=c1ccc2c(c1)N1C3=C(CCCC3)CC3CCCCC31N=2 (configuration not stated),39
Nc1nc(-c2cccc(Br)c2)cs1,-65*
Cc1ccc(NC(=O)CN2C(=O)S/C(=C/c3ccc(-c4cc(C(=O)O)ccc4C)o3)C2=O)cc1C,43
COc1cc(N=c2ssnc2Cl)cc(OC)c1,-51*
O=C(CCl)N1c2ccccc2Sc2c1ccc1ccccc21,44

# Assay outcomes: PubChem BioAssay, Sanford-Burnham Center for Chemical Genomics
